Experiment [1] relates to Pseudomonas aeruginosa. The experiment in a line: Minimum inhibitory concentration against Pseudomonas aeruginosa IAI, measured in Muller-Hinton (MH) solid media. The format is functional.
Experiment [2] deals with Pseudomonas aeruginosa. The experiment in a line: Minimum inhibitory concentration against Pseudomonas aeruginosa IAI measured in succinate (SC) solid media. The format is functional.
Experiment [3] relates to Pseudomonas aeruginosa. The experiment in a line: Minimum inhibitory concentration against Pseudomonas aeruginosa K690, measured in succinate (SC) solid media. The format is functional.
Experiment [4] concerns Pseudomonas aeruginosa. The experiment in a line: Minimum inhibitory concentration against Pseudomonas aeruginosa ATCC 15692 measured in Muller-Hinton (MH) solid media. The format is functional.
Experiment [5] deals with Pseudomonas aeruginosa. The experiment in a line: Minimum inhibitory concentration against Pseudomonas aeruginosa ATCC 27853 measured in Muller-Hinton (MH) solid media. The format is functional.
Experiment [6] concerns Pseudomonas aeruginosa. The experiment in a line: Minimum inhibitory concentration against Pseudomonas aeruginosa ATCC 27853 measured in succinate (SC) solid media. The format is functional.
Experiment [7] relates to Pseudomonas aeruginosa. The experiment in a line: Minimum inhibitory concentration against Pseudomonas aeruginosa K690, measured in Muller-Hinton (MH) solid media. The format is functional.
Experiment [8] relates to Pseudomonas aeruginosa. The experiment in a line: Minimum inhibitory concentration against Pseudomonas aeruginosa ATCC 15692 measured in succinate (SC) solid media. The format is functional.
The test system of experiment [9] is Pseudomonas aeruginosa. The experiment in a line: Minimum inhibitory concentration against Pseudomonas aeruginosa IAI measured in succinate (SC) liquid media. The format is functional.
Experiment [10] relates to Pseudomonas aeruginosa. The experiment in a line: Minimum inhibitory concentration against Pseudomonas aeruginosa ATCC 15692 measured in Muller-Hinton (MH) liquid media. The format is functional. The gist of the method: (§1)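 Broth microdilution in Müller-Hinton medium, highest final concentration generally 64 µg/mL, final inoculum 10^6 cells/mL, 18 h at 37 °C. […] Adducts expressed as µg/mL quinolone equivalents.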

Experiment [11] deals with Pseudomonas aeruginosa. The experiment in a line: Minimum inhibitory concentration against Pseudomonas aeruginosa ATCC 15692 measured in succinate (SC) liquid media. The format is functional.
The subject of experiment [12] is Pseudomonas aeruginosa. The experiment in a line: Minimum inhibitory concentration against Pseudomonas aeruginosa ATCC 27853 measured in Muller-Hinton (MH) liquid media. The format is functional.
The subject of experiment [13] is Pseudomonas aeruginosa. The experiment in a line: Minimum inhibitory concentration against Pseudomonas aeruginosa ATCC 27853 measured in succinate (SC) liquid media. The format is functional.
Experiment [14] concerns Pseudomonas aeruginosa. The experiment in a line: Minimum inhibitory concentration against Pseudomonas aeruginosa IAI, measured in Muller-Hinton (MH) liquid media. The format is functional. The procedure, abridged: as §1
Experiment [15] can be described thus: Minimum effective dose required for the inhibition of Escherichia coli gyrase.

Each structure is given as a SMILES string. Converted amounts (≈) assume the structure as drawn.

MIC and MED data for ten compounds are collected here from ChEMBL document CHEMBL1134513, “Synthesis and activities of pyoverdin-quinolone adducts: a prospective approach to a specific Therapy against Pseudomonas aeruginosa” (2001).

For `CCn1cc(C(=O)O)c(=O)c2cc(F)c(N3CCN(C(=O)CCC(=O)NCCNC(=O)CCC(=O)Nc4cc5cc(O)c(O)cc5[n+]5c4NCC[C@H]5C(=O)N[C@H](CO)C(=O)N[C@@H](CCCN=C(N)N)C(=O)N[C@H](CO)C(=O)N[C@@](C)(CCCN(O)C=O)C(=O)N[C@H]4CCCCNC(=O)[C@H]([C@@H](C)O)NC(=O)[C@H]([C@@H](C)O)NC(=O)[C@H](CCCN(O)C=O)NC4=O)CC3)cc21`, the MIC (commonly the smallest concentration in the dilution series that meets the test's criterion for growth inhibition) in experiment [1] is 32 µg/mL; in [2], 4 µg/mL; in experiment [3], 8 µg/mL; in experiment [4], 8 µg/mL; in experiment [5], over 64 µg/mL; in [6], 8 µg/mL. Moreover, the MIC in [7] turned out to be 32 µg/mL; in [8], 2 µg/mL.

Regarding `CCn1cc(C(=O)O)c(=O)c2cc(F)c(N3CCN(C(=O)OCOC(=O)CCC(=O)NCCNC(=O)CCC(=O)Nc4cc5cc(O)c(O)cc5[n+]5c4NCC[C@H]5C(=O)N[C@H](CO)C(=O)N[C@@H](CCCN=C(N)N)C(=O)N[C@H](CO)C(=O)N[C@@](C)(CCCN(O)C=O)C(=O)N[C@H]4CCCCNC(=O)[C@H]([C@@H](C)O)NC(=O)[C@H]([C@@H](C)O)NC(=O)[C@H](CCCN(O)C=O)NC4=O)CC3)cc21`, the MIC amounted to 4 µg/mL in experiment [1]; 0.5 µg/mL in experiment [9]; 2 µg/mL in [2]; 16 µg/mL in experiment [3]; 2 µg/mL in experiment [10]; 2 µg/mL in experiment [4]. For the same compound, the MIC turned out to be 0.5 µg/mL in [11]; 16 µg/mL in experiment [12]; 16 µg/mL in [5]; 8 µg/mL in experiment [13]; 8 µg/mL in [6]; 16 µg/mL in [7]. Moreover, the MIC was 4 µg/mL in experiment [14] and 2 µg/mL in experiment [8].

Turning to `C[C@@H](O)[C@@H]1NC(=O)[C@H](CCCN(O)C=O)NC(=O)[C@@H](NC(=O)[C@](C)(CCCN(O)C=O)NC(=O)[C@@H](CO)NC(=O)[C@H](CCCN=C(N)N)NC(=O)[C@@H](CO)NC(=O)[C@@H]2CCNc3c(NC(=O)CCC(=O)NCCNC(=O)CCC(=O)OCOC(=O)N4CCN(c5cc6nc7c(cc6cc5F)c(=O)c(C(=O)O)cn7C)CC4)cc4cc(O)c(O)cc4[n+]32)CCCCNC(=O)[C@H]([C@@H](C)O)NC1=O` [BENZONAPHTHYRIDONE BPL ADDUCT], the MIC in [1] is 16 µg/mL; in [9] it was 2 µg/mL; in experiment [2] it was 1 µg/mL; in [3], 8 µg/mL; in experiment [10], 4 µg/mL; in experiment [4], 8 µg/mL. The MIC in [11] stood at 2 µg/mL; in experiment [12] it was 32 µg/mL; in experiment [5] it was 64 µg/mL; in experiment [13], 32 µg/mL; in [6] it was 4 µg/mL; in [7] it was 32 µg/mL. For the same compound, the figures for the MIC in experiment [14] and in experiment [8] were 8 µg/mL and 1 µg/mL, respectively.

For the compound `CCn1cc(C(=O)O)c(=O)c2cc(F)c(N3CCN(C(=O)OCOC(=O)CCC(=O)NCCNC(=O)CCC(=O)Nc4cc5cc(O)c(O)cc5[n+]5c4NCC[C@H]5C(=O)N[C@@H](CO)C(=O)N[C@@H](CCCN=C(N)N)C(=O)N[C@H](CO)C(=O)N[C@@](C)(CCCN(O)C=O)C(=O)N[C@H]4CCCCNC(=O)[C@@H]([C@H](C)O)NC(=O)[C@H]([C@H](C)O)NC(=O)[C@H](CCCN(O)C=O)NC4=O)CC3)cc21`, in [15], the MED is 50 µg/mL.

Regarding `C[C@@H](O)[C@@H]1NC(=O)[C@H](CCCN(O)C=O)NC(=O)[C@@H](NC(=O)[C@](C)(CCCN(O)C=O)NC(=O)[C@@H](CO)NC(=O)[C@H](CCCN=C(N)N)NC(=O)[C@@H](CO)NC(=O)[C@@H]2CCNc3c(NC(=O)CCC(=O)NCCNC(=O)CCC(=O)N4CCN(c5cc6nc7c(cc6cc5F)c(=O)c(C(=O)O)cn7C)CC4)cc4cc(O)c(O)cc4[n+]32)CCCCNC(=O)[C@H]([C@@H](C)O)NC1=O`, the minimal inhibitory concentration (MIC) in [1] was 32 µg/mL; in experiment [2], 8 µg/mL; in [3], 4 µg/mL; in experiment [4], 16 µg/mL; in experiment [5], over 64 µg/mL; in experiment [6] it was 8 µg/mL. In addition, the minimal inhibitory concentration (MIC) is 64 µg/mL in experiment [7] and 8 µg/mL in experiment [8].

Take `Cn1cc(C(=O)O)c(=O)c2cc3cc(F)c(N4CCNCC4)cc3nc21`: the MIC in [1] stood at 16 µg/mL (≈ 44.9 µM); in [9], 32 µg/mL (≈ 89.8 µM); in experiment [2], 16 µg/mL (≈ 44.9 µM); in experiment [3], 16 µg/mL (≈ 44.9 µM); in experiment [10], 16 µg/mL (≈ 44.9 µM); in experiment [4] it was 8 µg/mL (≈ 22.4 µM). In addition, the MIC was 64 µg/mL (≈ 180 µM) in experiment [11]; 32 µg/mL (≈ 89.8 µM) in [12]; 16 µg/mL (≈ 44.9 µM) in [5]; over 64 µg/mL in experiment [13]; 8 µg/mL (≈ 22.4 µM) in experiment [6]; 32 µg/mL (≈ 89.8 µM) in [7]. Further, the values for the MIC in [14] and in [8] were 16 µg/mL (≈ 44.9 µM) and 4 µg/mL (≈ 11.2 µM), respectively. In experiment [15], this compound came in with an MED of 4 µg/mL.

Consider `C[C@H](O)[C@@H]1NC(=O)[C@H](CCCN(O)C=O)NC(=O)[C@@H](NC(=O)[C@](C)(CCCN(O)C=O)NC(=O)[C@@H](CO)NC(=O)[C@H](CCCN=C(N)N)NC(=O)[C@H](CO)NC(=O)[C@@H]2CCNc3c(NC(=O)CCC(=O)NCCNC(=O)CCC(=O)N4CCN(c5cc6nc7c(cc6cc5F)c(=O)c(C(=O)O)cn7C)CC4)cc4cc(O)c(O)cc4[n+]32)CCCCNC(=O)[C@@H]([C@H](C)O)NC1=O`, for which the MED in experiment [15] came to 25 µg/mL.

In [15], `CCn1cc(C(=O)O)c(=O)c2cc(F)c(N3CCN(C(=O)CCC(=O)NCCNC(=O)CCC(=O)Nc4cc5cc(O)c(O)cc5[n+]5c4NCC[C@H]5C(=O)N[C@@H](CO)C(=O)N[C@@H](CCCN=C(N)N)C(=O)N[C@H](CO)C(=O)N[C@@](C)(CCCN(O)C=O)C(=O)N[C@H]4CCCCNC(=O)[C@@H]([C@H](C)O)NC(=O)[C@H]([C@H](C)O)NC(=O)[C@H](CCCN(O)C=O)NC4=O)CC3)cc21` yielded an MED of 50 µg/mL.

In [15], `C[C@H](O)[C@@H]1NC(=O)[C@H](CCCN(O)C=O)NC(=O)[C@@H](NC(=O)[C@](C)(CCCN(O)C=O)NC(=O)[C@@H](CO)NC(=O)[C@H](CCCN=C(N)N)NC(=O)[C@@H](CO)NC(=O)[C@@H]2CCNc3c(NC(=O)CCC(=O)NCCNC(=O)CCC(=O)OCOC(=O)N4CCN(c5cc6nc7c(cc6cc5F)c(=O)c(C(=O)O)cn7C)CC4)cc4cc(O)c(O)cc4[n+]32)CCCCNC(=O)[C@@H]([C@H](C)O)NC1=O` returned an MED of 25 µg/mL.

Take `CCn1cc(C(=O)O)c(=O)c2cc(F)c(N3CCNCC3)cc21` [NORFLOXACIN]: the MIC in [1] was determined as 1 µg/mL (≈ 3.13 µM); in experiment [9], 0.25 µg/mL (≈ 0.783 µM); in experiment [2] it was 0.03 µg/mL (≈ 0.0939 µM); in [3], 4 µg/mL (≈ 12.5 µM); in [10] it was 1 µg/mL (≈ 3.13 µM); in experiment [4] it was 0.25 µg/mL (≈ 0.783 µM). Moreover, the MIC is 0.25 µg/mL (≈ 0.783 µM) in experiment [11]; 4 µg/mL (≈ 12.5 µM) in [12]; 2 µg/mL (≈ 6.26 µM) in experiment [5]; 2 µg/mL (≈ 6.26 µM) in experiment [13]; 0.25 µg/mL (≈ 0.783 µM) in [6]; 8 µg/mL (≈ 25.1 µM) in experiment [7]. The results for the MIC in experiment [14] and in experiment [8] were 1 µg/mL (≈ 3.13 µM) and 0.06 µg/mL (≈ 0.188 µM), respectively.
